Exocytosis inh = LAMP-1 surface exposure blockers, TALL-104 cells – cell-based, flow cytometry, MLPCN library, primary screen; TALL-104 LAMP-1 surface exposure; cells stimulated with thapsigargin and PMA; inhibition, % at 10 µM; 360,000 compounds, 0.66% hits; AID 651702, 2012;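 active means inhibition above about 55%, limit read from the data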
T cell modulator = modulators of CD8 T cell-vesicle binding, primary screen, mouse 2C CD8+ T cells, flow cytometry; 2C CD8+ T cell-vesicle binding; hits give low values; AID 2052, 2009; 330,000 compounds, 0.068% hits; response (vesicle binding), % at 7 µM;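 active means response, share of CD8 T cells binding vesicles, and their 90th percentile fluorescence all below set limits, cut at about 80% in these data, passing the limit was not always enough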;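 further: values below 100% mean blocked vesicle binding to the CD8+ T cells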
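Also added: QL9-peptide-loaded Drosophila micro-vesicles bearing Ld, ICAM-1 and B7-1; Test system: purified 2C TCR transgenic mouse naive CD8+ T cells; Measured by: cytometric PE anti-B7-1 and Alexa647 anti-CD8 signals after 1% paraformaldehyde fixation; Timing: binding step 1.5 h, 37 °C, antibody labelling 20 min, ice.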
EP2 antag = human EP2 receptor antagonists, primary screen, TR-FRET cAMP, C6 glioma cells; Prostaglandin E2 receptor EP2 subtype (Homo sapiens), P43116; C6 glioma cells expressing human EP2; cells stimulated with saturating PGE2; inhibition, % at 25 µM; 260,000 compounds, 0.52% hits; AID 1422, 2008;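 active means percent inhibition above 40 after rounding to a whole number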;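 further: rat C6 glioma host cells with rolipram phosphodiesterase inhibitor present; the protocol text gives 20 µM as final concentration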
MC4R ag barr = MC4R agonists recruiting beta-arrestin, primary screen, cell-based, luminescence, agonist arm of biased-ligand search; U2OS MC4R beta-arrestin complementation; percent of melanotan II response, DMSO zero; activation, % at 8.9 µM; 360,000 compounds, 0.98% hits;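 active means activation above a per-plate cutoff, the mean activation of sample wells on that plate plus 3 SD, cut at about 8% in these data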
Target sequence (P32245 whole entry, looked up): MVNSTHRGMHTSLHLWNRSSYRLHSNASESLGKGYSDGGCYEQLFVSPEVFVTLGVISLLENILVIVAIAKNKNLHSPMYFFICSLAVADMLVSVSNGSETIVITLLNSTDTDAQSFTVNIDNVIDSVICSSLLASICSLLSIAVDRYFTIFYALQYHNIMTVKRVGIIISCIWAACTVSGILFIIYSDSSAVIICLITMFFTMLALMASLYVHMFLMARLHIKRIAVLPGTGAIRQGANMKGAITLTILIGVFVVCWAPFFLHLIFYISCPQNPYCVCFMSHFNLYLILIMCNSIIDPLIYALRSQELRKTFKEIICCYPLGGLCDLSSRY
EP2 mod = EP2 receptor modulators, cAMP readout, primary screen, cell-based, HTRF cAMP, PGE2 stimulation; Prostaglandin E2 receptor EP2 subtype (Homo sapiens), P43116; EP2-expressing cells, cAMP HTRF FRET, PGE2 co-stimulation; induction, % at 25 µM; 260,000 compounds, 0.83% hits; AID 940, 2007;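 active means compounds whose cAMP rise, as percent of the full-agonist control response, exceeds 60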;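 further: rat C6 glioma line stably carrying human EP2 under a CMV promoter; the protocol text gives 20 µM as final concentration; 100% = response of wells given 1 µM PGE2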
MC4R antagonist = MC4R antagonists of cAMP signaling, primary screen, cell-based, TR-FRET, antagonist arm of biased-ligand search; inhibition, % at 6.5 µM; Melanocortin receptor 4 (Homo sapiens), P32245; MC4R-expressing cells, MTII-stimulated cAMP, LANCE TR-FRET; 360,000 compounds, 0.48% hits; AID 540295, 2011;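 active means inhibition above its plate's cutoff, the mean of tested wells on that plate plus 3 SD, cut at about 29% in these data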;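 further: 0% = Melanotan II alone and 100% = Melanotan II plus saturating MCL0020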
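Test system: U2OS cells stably expressing human melanocortin 4 receptor (MC4R); also added: Melanotan II challenge; compound: 6.5 µM single dose; timing: 30-min compound preincubation, 1-h Melanotan II challenge, 1-h detection, room temperature; signal: Eu-cAMP/anti-cAMP TR-FRET, emission 671 nm; repeats: one well per compound, no replicates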
Granule exo CP1 = inhibitors of lytic granule exocytosis, confirmation, TALL-104 cells, flow cytometry, Cherry Pick01; shares compounds with Exocytosis inh; LAMP-1 externalization; stimulated with PMA plus thapsigargin; 1,500 compounds, 11% hits; inhibition, % at 10 µM; in the data active means inhibition above about 60%;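 further: 0% = stimulated vehicle wells and 100% = unstimulated wells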
Numbers without * were called inactive; i = inactive; . = no result given. A selection: hits, their analogues and other compounds. The true share with any hit is near 2.6%.

SMILES	Exocytosis inh	T cell modulator	EP2 antag	MC4R ag barr	EP2 mod	MC4R antagonist	Granule exo CP1
COc1cccc(NC(=O)Nc2nc(-c3ccc(OC)c(OC)c3)cs2)c1	78*	261	.	19*	.	3	87*
Cc1ccccc1CC1CCN(CCCNC(=O)Nc2ccccc2)CC1	63*	273	.	-1	.	6	-13
Nc1sc2c(c1C(=O)O)CCCC2	.	.	11	.	-18	.	.
Cn1nc(C(F)(F)F)c2cc(C(=O)Nc3ccc(C(F)(F)F)cc3)sc21	86*	337	10	2	-6	7	2
Cc1cc(NC(C)c2ccccc2)n2ncc(-c3ccccc3)c2n1 (stereo not drawn)	95*	180	.	2	.	23	18
C#CCNC(=O)C1=C[C@@H](c2coc3ccccc3c2=O)C[C@@H](OCc2ccc(CO)cc2)O1	88*	314	6	0	0	5	-5
CCOc1cccc2sc(N(CCCN(C)C)C(=O)c3ccc(S(=O)(=O)N4CCc5ccccc5C4)cc3)nc12	38	393	.	0	.	6	.
O=P(O)(O)c1ccccc1OCCCCCOc1ccccc1P(=O)(O)O	0	470	21	-1	22	14	.
O=C(COC(=O)/C=C/c1ccccc1[N+](=O)[O-])Nc1ccc(OC(F)F)cc1	-4	i	3	4	8	2	.
CCCCCCSc1cccc(-c2nc3ccc(Cl)cn3c2NCCCC)c1	0	.	.	2	.	-3	.
Cc1ccc(CN(C)C(=O)c2c(C)nn(-c3ccccc3)c2C)cc1	67*	194	.	0	.	3	-10
COc1ccc2c(c1)-c1c(ssc1=S)C(C)(C)N2	0	334	17	-2	27	-8	.
O=C(CNC(=O)c1cc(Cl)cc([N+](=O)[O-])c1)OCC(=O)N1CCCCC1	-6	523	.	0	.	27	.
CCOC(=O)c1c(CN2CCN(CCO)CC2)n(-c2ccccc2)c2cc(Br)c(O)cc12	79*	306	9	0	-29	14	-1
COc1ccccc1CNC1CCN(Cc2ccccc2)CC1	4	295	.	2	.	-2	.
COc1cc2nc(SCc3ccc(Cl)cc3Cl)n(Cc3cccs3)c(=N)c2cc1OC	2	194	0	-1	19	1	.
COc1ccc(CN2CCN(CCCCOc3ccc(Cl)cc3)CC2)c(OC)c1OC	76*	161	2	-2	7	-1	-10
CNC(=S)N1CCc2cc(OC)c(OC)cc2C1COc1ccc(OC)cc1 (stereo not drawn)	0	286	3	0	-37	7	.
Cc1ccc2c(CN(C)Cc3ccc(Cl)cc3Cl)cc(=O)oc2c1	67*	79	.	0	.	10	-9
COc1ccc(Cl)cc1C(=O)Nn1cnnc1	-9	220	.	0	.	0	.
Cc1cccnc1C(c1ccc(F)cc1)N(C)C(=O)C1CCN(CCCOc2ccc(F)cc2)CC1 (stereo not drawn)	2	.	.	-1	.	-2	.
O=C(NCCOc1ccccc1)c1ccc2n[nH]nc2c1	1	537	.	-1	.	3	.
COc1ccc(CNC(=O)C2CCCN(S(=O)(=O)c3ccc(Br)s3)C2)cc1 (stereo not drawn)	69*	136	.	1	.	6	-14
CCOC(=O)C1=C(C)NC(C)=C(C(=O)OCC)C1c1cccc([N+](=O)[O-])c1	-1	.	.	4	.	-3	.
CC(=O)CCc1oc2ccc(C)cc2c1-c1ccc(C)o1	91*	215	8	-1	41	5	-11
SMILES	Exocytosis inh	T cell modulator	EP2 antag	MC4R ag barr	EP2 mod	MC4R antagonist	Granule exo CP1
COc1ccccc1C(=O)Nc1ccccc1SC(=O)c1ccccc1OC	91*	139	.	0	.	-17	33
O=C1Nc2ccccc2C12Nc1ccccc1-c1nc3ccccc3n12 (stereo not drawn)	56*	266	13	-1	-1	3	-3
CCCN(C(=O)COc1ccc(Cl)cc1Cl)c1c(N)n(Cc2ccccc2)c(=O)[nH]c1=O	83*	i	4	1	1	21	-3
O=C(O)/C=C/C(=O)Nc1nc(-c2ccc3ccccc3c2)cs1	4	692	.	-2	.	-1	.
COCCNCc1ccc(C(C)C)cc1	1	356	4	-1	12	0	.
CCCCn1c(NC(=O)CC)c(C#N)c2nc3ccccc3nc21	5	213	4	1	36	0	.
CCCCNc1c(-c2ccc(-c3cccc(Cl)c3)cc2)nc2ccccn12	8	364	.	0	.	23	.
O=C(Cn1sc2ccccc2c1=O)Nc1ccc(F)cc1	64*	.	.	-3	.	12	104*
CCOC(=O)c1ccccc1NC(=O)CSc1ccc(-c2ccccn2)nn1	106*	364	.	0	.	-2	-14
COc1ccccc1CCNC(=O)CCSc1nc(-c2ccco2)cc(C(F)(F)F)n1	64*	187	8	2	-126	5	-5
Cc1ccc(S(=O)(=O)c2cc3c(=O)n4ccccc4nc3n(C3CCCC3)c2=N)cc1	88*	184	.	1	.	-1	-15
CCC(=O)Nc1cc2[nH]c(=O)cc(C)c2cc1C	58*	256	5	-4	6	-3	-3
O=C(c1cccs1)N1CCCC(c2nc3c(nnn3Cc3c(Cl)cccc3Cl)c(=O)[nH]2)C1 (stereo not drawn)	77*	211	.	0	.	-65	-9
O=C(c1cc(-c2ccccc2Cl)nc2ccc(Br)cc12)N1CCN(c2ccccn2)CC1	15	492	.	-4	.	15	.
Cc1cc2c(cc1C)CSC(c1c(O)ccc3ccccc13)SC2	76*	340	8	0	-1	5	11
Fc1ccc(-c2cc3nc(-c4ccccc4)cc(N4CCN(CCN5CCOCC5)CC4)n3n2)cc1	73*	.	20	2	-10	1	38
